Sampled rows, rich in hits. Any-hit rate of the full collection: about 2.9%.
beta cell repl: inducers of beta-cell replication in MIN6 cells; MIN6 cells proliferation, ATPlite luminescence, 48 h; cells starved in 0.2% serum; 100% = growth in 10% serum; proliferation, % at 10 µM; hit rate 0.29% among 330,000; AID 2380;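 active = compounds whose signal lies at least 3.5 SD above the mean of all wells on their plate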;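 note: 0% = DMSO-treated cells in low-serum medium and 100% = 10% serum control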
T cruzi inh: blocks replication of Trypanosoma cruzi; T. cruzi beta-gal in NIH3T3, luminescence, 90 h; inhibition, % (no concentration beside the values); hit rate 1.4% among 300,000;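 active = mean inhibition across valid replicates above about 55%, limit read from the data; inconclusive = mean below that limit but half or more replicates reach it; inactive = mean below it, under half of replicates reach it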;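 note: signal also drops with host cell toxicity which is not excluded here; 0% = plate median of DMSO wells and 100% = zero luminescence signal; higher percent means less beta-gal luminescence so fewer parasites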
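System – NIH/3T3 host cells with β-galactosidase reporter T. cruzi · Doses – single 50 nL compound addition per well in DMSO · Reagent – 5000 T. cruzi trypomastigotes/well · Medium – Low-serum DMEM with 2% FBS · Timing – ≥90 h infection period, 3 h prior cell attachment · Evaluation – parasite load inhibition, % · Technique – GalScreen luminescence, 60 min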
NR1D1 modulator: modulates human Rev-erb alpha binding to DNA. hit rate 0.79% among 370,000. P20393. activity, % at 10 µM. AID 1259318. Rev-erbα–FITC-DNA binding, fluorescence polarization, 90 min;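 active = activity above about 14%, limit read from the data; passing the limit was not always enough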;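 note: 0% = DMSO wells with 35 nM protein and 100% = DMSO wells with 750 nM protein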
Target sequence (P20393 whole entry, looked up): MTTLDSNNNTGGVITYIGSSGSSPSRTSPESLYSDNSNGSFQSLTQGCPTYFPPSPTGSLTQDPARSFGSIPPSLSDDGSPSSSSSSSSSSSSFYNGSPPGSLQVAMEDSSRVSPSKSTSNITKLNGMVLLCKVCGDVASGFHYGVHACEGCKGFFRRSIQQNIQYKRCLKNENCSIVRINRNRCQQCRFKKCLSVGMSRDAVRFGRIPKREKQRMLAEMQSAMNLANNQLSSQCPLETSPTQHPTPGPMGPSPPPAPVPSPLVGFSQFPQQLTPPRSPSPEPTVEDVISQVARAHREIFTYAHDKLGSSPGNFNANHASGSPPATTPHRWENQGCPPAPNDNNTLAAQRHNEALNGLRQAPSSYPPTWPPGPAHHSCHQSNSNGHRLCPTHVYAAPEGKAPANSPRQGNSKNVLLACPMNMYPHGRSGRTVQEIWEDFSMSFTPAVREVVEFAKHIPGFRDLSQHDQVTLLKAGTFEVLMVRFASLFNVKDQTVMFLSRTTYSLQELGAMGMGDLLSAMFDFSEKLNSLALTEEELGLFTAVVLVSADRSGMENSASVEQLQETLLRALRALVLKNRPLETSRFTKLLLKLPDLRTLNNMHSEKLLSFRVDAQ
hiPSC survival: hiPSC single-cell survival enhancement. ATPlite luminescence; 100% = ROCK inhibitor wells, 0% = DMSO. survival enhancement, % at 20 µM. hit rate 0.044% among 360,000. AID 602274; in the data active = survival enhancement above about 18%;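 note: cells exposed to compounds for 16 hours before the ATP read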
H9c2 TAG inh: reduces triacylglycerol accumulation in H9c2 cells; Nile Red lipid (TAG) fluorescence; cells loaded with 200 µM oleic acid; inhibition, % at 12.5 µM; hit rate 0.66% among 230,000;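 active = pattern-corrected inhibition of lipid staining of at least 50% with the nuclear-stain viability signal not falling by more than 50%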;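 note: 0% = DMSO wells and 100% = triacsin C control wells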
PG9 Ab binder: PG9 antibody binding by small molecule; TR-FRET gp120-PG9 antibody binding; inhibition, % at 6.7 µM; hit rate 0.43% among 360,000; AID 624416; in the data active = inhibition above about 8.5%
* hit, by the source's call; ? = inconclusive; / = not tested or not shown.

SMILES | beta cell repl | T cruzi inh | NR1D1 modulator | hiPSC survival | H9c2 TAG inh | PG9 Ab binder
O=C(Nc1ccc(-c2csc(Nc3ccc(Cl)cc3)n2)cc1)c1ccccc1 | -4.1 | / | -2.6 | -4.2 | -3.7 | 0.1
CCN=C1SC(C(=O)Nc2cccc(OCC)c2)CC(=O)N1CC (centres undefined) | -2.5 | 4.1 | -1.4 | -1.2 | / | 0.1
c1nnn(C23CC4CC(CC(C4)C2)C3)n1 | -0.2 | 4.9 | -6.5 | -2.7 | / | -2.9
CSc1ncccc1C(=O)OCC(=O)NCCc1ccccc1 | -2.6 | / | -2.7 | -2.4 | -21.1 | -0.8
CC1(C)CC2CC(C)(CN2C(=O)c2cc(-c3ccc(F)cc3)on2)C1 (centres undefined) | -1.8 | -5.3 | -3.2 | 0.9 | / | 0.2
CCOC(=O)CNC(=O)C(Cc1ccccc1)NS(=O)(=O)c1cccs1 (centres undefined) | -3.6 | / | -1.8 | -0.4 | -3.6 | 0.2
Cn1c(N)c(C(=O)CSc2nc3ccccc3c(=O)n2Cc2ccccc2)c(=O)n(C)c1=O | 1.7 | -20.1 | 13.3 | 0.2 | 6.1 | 0.1
O=C(NCCc1ccc2c(c1)OCCO2)c1ccccc1F | -1.9 | 10.4 | 3.2 | 0.7 | / | -1.2
C1CCC(OCCN2CCN(CCOC3CCCCC3)CC2)CC1 | -1.2 | 55.1* | -0.8 | 2.1 | / | -0.8
COc1ccc(OC)c(-n2c(C)nc3cc(C(=O)O)ccc32)c1 | -0.3 | -16.3 | 0.3 | 0.8 | -6.7 | 2.1
O=c1c2c3nc4ccccc4nc3n(-c3ccc4c(c3)OCCO4)c2ncn1C1CCCC1 | -0.6 | / | -20.5 | -0.5 | 64.1* | -0.9
Cc1nc(C(=O)Nc2ccc(Cl)cc2)sc1C1(C)CC(c2cccc([N+](=O)[O-])c2)=NO1 (centres undefined) | -2.6 | 66.0* | 0.2 | -1.7 | / | -2.7
COc1cccc(CN2CCCC(CNC(=O)c3ccc(F)cc3)C2)c1OC (centres undefined) | -1.4 | 68.4* | -1.9 | 1.1 | -8.3 | -2.5
O=C(NCCOC(=O)c1ccc(S(=O)(=O)N2CCOCC2)cc1)c1cccnc1 | 0.3 | -11.1 | 6.7 | 4.3 | / | 1.3
CCC1CCCCN1c1nc(-c2ccncc2)nc2ccccc12 (centres undefined) | -4.2 | 63.2* | 6.1 | 2.6 | / | 0.4
CC1CCCCN1c1nc(-c2ccncc2)nc2ccccc12 (centres undefined) | 0.0 | 59.8* | 6.0 | 0.4 | 21.7 | -1.0
C=CCn1c(O)c(N=NC(=S)Nc2cccc(OC)c2)c2ccccc21 | -5.3 | 59.3* | -3.3 | -2.8 | / | -2.0
COc1ccc(-n2nc([N+](=O)[O-])c(=NCCC3=CCCCC3)n2O)cc1 | -4.5 | 90.6* | 1.4 | -0.2 | 13.8 | 0.0
CCCC(C)C(=O)Nc1ncc(S(=O)(=O)c2ccc([N+](=O)[O-])cc2)s1 (centres undefined) | -5.3 | 63.2* | -5.0 | -0.6 | 13.7 | -0.2
CC#CC[N+](C)(C)CCCCCCCCCCCC | -6.2 | 73.3* | -5.8 | -2.1 | / | -0.3
O=C1N(Cc2cccc(Cl)c2)C[C@@H]2C[C@@H](c3c[nH]c4ccccc34)N3CCC[C@@]123 | -3.4 | 58.1* | 0.3 | -0.3 | -13.9 | -0.7
OCCN1CCN(C(=S)Nc2ccc(Oc3ccccc3)cc2)CC1 | -3.0 | -16.2 | -1.5 | 0.5 | / | -0.8
CCC1CCCCN1c1nc(-c2cccc(OC)c2O)nc2ccccc12 (centres undefined) | -6.2 | 51.9 | 7.7 | -0.8 | / | -0.2
CCOC(=O)c1ccc(NC(=O)Cn2nnc(-c3ccccc3)n2)cc1 | -1.2 | -6.2 | -1.4 | -1.6 | 1.9 | -0.6
Cc1ccc(-c2nnc(SCC(=O)Nc3ccc(S(=O)(=O)N4CCCCCC4)cc3)o2)cc1 | -2.1 | 14.2 | -0.3 | -0.7 | / | 1.8
SMILES | beta cell repl | T cruzi inh | NR1D1 modulator | hiPSC survival | H9c2 TAG inh | PG9 Ab binder
COc1ccccc1N1C(=O)C(Cl)=C(N2CCCC2)C1=O | -2.7 | 12.1 | -1.7 | -0.7 | / | -1.5
Cc1ccc(N=c2oc3cc(O)ccc3cc2C(N)=O)cc1 | -4.4 | 60.2* | -1.1 | -3.7 | -1.7 | 0.0
C(=Nn1cnnc1)c1ccc2c(c1)CCC2 | / | / | 3.9 | -0.4 | -2.7 | -2.9
CC1CCN(c2ccc(/C=C(\C#N)c3nn(-c4ccccc4)c(N)c3C#N)cc2[N+](=O)[O-])CC1 | 0.0 | 43.9 | 1.8 | 0.4 | / | -1.4
Cc1cccc(CN(C)CCc2ccccn2)c1 | -0.5 | 61.3* | -3.9 | 0.2 | / | -0.9
CCN(CC)CCN(C(=O)C1CCCCC1)c1nc2cc3c(cc2s1)OCO3 | 2.7 | 61.1* | -6.7 | -0.2 | 22.8 | 0.8
Cc1ccc(C(=O)NCCc2ccc(S(=O)(=O)N3CCCC3)cc2)cc1 | -1.0 | 12.0 | 1.0 | 0.6 | -7.3 | -0.3
CCCCN(CC)CCCNC(=O)c1cn(-c2ccc(OC)cc2)c(=O)c2ccccc12 | -4.6 | 58.2* | 0.5 | -0.4 | / | -0.4
CCCCn1c(-c2cccc3ccccc23)nc2cc3[nH]c(=O)c(C(C)C)nc3cc21 | -6.2 | 63.0* | 2.9 | -2.4 | -5.3 | 1.6
COc1ccc(/C=N/Nc2cc(C)nc3c(C)cccc23)cc1 | -5.7 | 74.2* | -3.3 | -0.6 | / | -3.5
COc1ccccc1N(C)S(=O)(=O)c1ccc(C(=O)NC(C)(C)C)cc1 | -1.4 | 12.4 | 4.9 | -0.3 | 6.7 | -1.8
COc1cc(NS(=O)(=O)c2cc(C)ccc2OC)c(OC)cc1Cl | -2.2 | 4.8 | 2.5 | 0.2 | -2.4 | 1.3
Cc1ccn2c(Nc3ccc4c(c3)OCO4)c(-c3ccccn3)nc2c1 | -5.2 | 38.2 | -5.0 | -1.2 | / | -13.4
COc1ccnc2c1c(=O)n(Cc1ccc(Cl)cc1)c(=O)n2C | -2.2 | 14.0 | -0.8 | -0.4 | / | 3.5
NC(=S)N/N=C\c1ccccc1OCc1ccccc1 | -2.8 | 55.0* | -0.7 | -1.3 | / | -0.1
COc1ccc(-n2cc(-c3ccc(OC(F)F)cc3)[n+]3c2CCCCC3)cc1 | -5.6 | 59.4* | -2.0 | -2.3 | -30.3 | -0.2
N#Cc1ccc(CSc2nnc(-c3ccncc3)n2CCc2ccccc2)cc1 | -4.6 | 64.6* | -3.0 | 4.9 | 7.1 | 2.1
O=[N+]([O-])c1c(Nc2ccccn2)cc(Cl)c2nonc12 | -3.9 | 59.8* | -7.3 | -1.1 | 112.8 | 0.6

Assay outcomes: PubChem BioAssay, several laboratories
